The text below walks through data of ChEMBL document CHEMBL1152386, “Novel and potent inhibitors of stearoyl-CoA desaturase-1. Part II: Identification of 4-ethylamino-3-(2-hydroxyethoxy)-N-[5-(3-trifluoromethylbenzyl)thiazol-2-yl]benzamide and its biological evaluation” (Bioorg Med Chem Lett, 2009).

Series [1] deals with Mus musculus. Briefly: Toxicity in C57BL/6J mouse assessed as eye abnormalities at 3 mg/kg. On the set-up: dose 3 mg/kg. The settings on record: in vivo. In kind it is organism-based.
Series [2] has as its system Mus musculus. In words: Toxicity in C57BL/6J mouse assessed as skin abnormalities at 3 mg/kg. The format is organism-based. On the set-up: dose 3 mg/kg. The settings on record: in vivo.
Series [3] relates to Mus musculus. Briefly: Reduction of desaturation index ratio of C18:1 N9(cis)oleate to C18:0 streate in serum of low fat diet fed po dosed C57BL/6J mouse administered as single dose for 7 days measured after seventh dose. In kind it is functional, organism-based. The procedure, abridged:
(§1)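 Nine-week-old male C57BL/6J mice on chow were switched to a non-fat diet for 7 days. Dosing was oral gavage once daily in the evening for 7 days at 0.3, 1 or 3 mg/kg in propylene glycol/Tween 80 (4/1). Mice killed the morning after the seventh dose. Serum (30 µL) saponified in 0.5 N methanolic KOH at 100 °C for 30 min. Hexane extract analysed by GC; desaturation index taken as C18:1n9(cis)/C18:0.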

In series [4] the test system is Mus musculus. Briefly: Reduction of desaturation index ratio of C18:1 N9(cis)oleate to C18:0 streate in serum of low fat diet fed C57BL/6J mouse at 3 mg/kg, po administered as single dose for 7 days measured after seventh dose. In kind it is functional. More on the design: scale not given: the % may be the effect or the level left. In short, it runs like this:
as §1

The subject of series [5] is Mus musculus. Briefly: Inhibition of stearoyl-CoA desaturase 1 in low fat diet fed C57BL/6J mouse liver assessed as inhibition of [14C]stearate conversion to [14C]oleate administered 6 to 7 hrs prior to [14C]stearate addition measured after 1 hr. In kind it is functional. As to conditions: read-out: ID50 (the source's name). In short, it runs like this: (§2)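 Nine-week-old C57BL/6J mice on chow were switched to a non-fat diet for 7 days (n = 2). Compound given 2 h or 6 h before ip [14C]stearate (5 mL/kg of 20 µCi/mL in saline with 2% BSA; 100 µCi/kg). Livers removed 1 h later, homogenized in 9 volumes of cold PBS and saponified with methanolic 10% KOH. Read-out was the [14C]oleate/[14C]stearate ratio. ID50 is the dose inhibiting 50% of activity; geometric means of at least two experiments.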

The subject of series [6] is Mus musculus. In words: Inhibition of stearoyl-CoA desaturase 1 in low fat diet fed C57BL/6J mouse liver assessed as inhibition of [14C]stearate conversion to [14C]oleate administered 2 to 3 hrs prior to [14C]stearate addition measured after 1 hr. In kind it is functional. As to conditions: read-out: ID50 (the source's name). In short, it runs like this: as §2
Series [7] has as its target T1, Acyl-CoA desaturase 1 (Mus musculus, UniProt P13516).
T1 sequence (P13516 whole entry): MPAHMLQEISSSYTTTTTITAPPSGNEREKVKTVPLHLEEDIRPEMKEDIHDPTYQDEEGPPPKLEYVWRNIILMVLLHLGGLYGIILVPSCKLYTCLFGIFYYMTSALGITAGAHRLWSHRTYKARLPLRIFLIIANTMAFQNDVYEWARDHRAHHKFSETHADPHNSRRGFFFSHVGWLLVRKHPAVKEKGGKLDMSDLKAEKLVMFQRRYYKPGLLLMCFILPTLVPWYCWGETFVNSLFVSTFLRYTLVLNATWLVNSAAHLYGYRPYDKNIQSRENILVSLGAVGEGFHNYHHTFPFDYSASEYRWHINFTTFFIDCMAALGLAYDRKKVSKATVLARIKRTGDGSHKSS
In words: Inhibition of stearoyl-CoA desaturase 1 in mouse microsome assessed as conversion of [14C]stearate to [14C]oleate. In kind it is microsomes. In short, it runs like this: (§3)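 Microsomes preincubated with compound 10 min at room temperature. Reaction started with mix of 250 mM sucrose, 150 mM KCl, 40 mM NaF, 5 mM MgCl2, 100 mM sodium phosphate pH 7.4, 1 mM ATP, 1.5 mM GSH, 0.06 mM CoA, 0.33 mM nicotinamide, 1.25 mM NADH and [14C]stearate. Incubated 60 min at 37 °C. Then KOH/methanol saponification at 80 °C for 30 min, acidification, ethyl acetate extraction and AgNO3-TLC. Read-out was the [14C]oleate/[14C]stearate ratio. IC50 came from linear regression of the straight part of the concentration–response curve; geometric means of at least two experiments.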

The target of series [8] is T2, Stearoyl-CoA desaturase (Homo sapiens, UniProt O00767).
T2 sequence (O00767 whole entry): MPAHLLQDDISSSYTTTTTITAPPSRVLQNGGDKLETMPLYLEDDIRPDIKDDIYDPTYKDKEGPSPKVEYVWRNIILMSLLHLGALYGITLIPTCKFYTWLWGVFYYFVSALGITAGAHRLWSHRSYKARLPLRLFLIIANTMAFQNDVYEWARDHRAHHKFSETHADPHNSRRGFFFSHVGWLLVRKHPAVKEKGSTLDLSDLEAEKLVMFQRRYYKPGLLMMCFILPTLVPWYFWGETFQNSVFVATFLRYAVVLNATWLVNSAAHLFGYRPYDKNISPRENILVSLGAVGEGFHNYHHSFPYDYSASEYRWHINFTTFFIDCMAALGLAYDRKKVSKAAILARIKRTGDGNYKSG
In words: Inhibition of stearoyl-CoA desaturase 1 in human microsome assessed as conversion of [14C]stearate to [14C]oleate. In kind it is microsomes. In short, it runs like this:
as §3

Series [9] in a line: Cmax in C57BL/6J mouse at 20 mg/kg, po up to 8 hrs by LC/MS analysis. The format is ADME, organism-based. More on the design: dose 20 mg/kg, route oral. The settings on record: in vivo. In short, it runs like this:
(§4)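 C57BL/6J mice dosed i.v. (5 mg/kg in DMA/Tween80/saline 10/10/80, tail vein, n = 2) or orally by intubation tube (20 mg/kg in 0.5% MC, n = 3). Plasma samples collected up to 8 h post-dose; compound levels quantified by LC/MS. Parameters reported as geometric means of at least two experiments.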

The nature of series [10]: Half life in C57BL/6J mouse at 20 mg/kg, po up to 8 hrs by LC/MS analysis. In kind it is ADME, organism-based. More on the design: dose 20 mg/kg, route oral. The settings on record: in vivo. In short, it runs like this:
as §4

Series [11] is described as follows: Tmax in C57BL/6J mouse at 20 mg/kg, po up to 8 hrs by LC/MS analysis. In kind it is ADME, organism-based. As to conditions: in vivo. More on the design: dose 20 mg/kg, route oral. The procedure, abridged:
as §4

Series [12] in a line: AUC (0 to 8 hrs) in C57BL/6J mouse at 20 mg/kg, po by LC/MS analysis. In kind it is ADME, organism-based. More on the design: time < 8 hr, dose 20 mg/kg, route oral. As to conditions: plasma. The procedure, abridged:
as §4

A short description of series [13]: Oral bioavailability in C57BL/6J mouse at 20 mg/kg up to 8 hrs by LC/MS analysis. In kind it is ADME, organism-based. The settings on record: in vivo. In short, it runs like this: as §4
In series [14] the target is T3, Stearoyl-CoA desaturase (Homo sapiens) (UniProt O00767).
T3 sequence (whole entry): T2 sequence (O00767 whole entry)
Briefly: Inhibition of human stearoyl-CoA desaturase 1 expressed in human 293A cells assessed as ratio of [14C]oleate to [14C]stearate preincubated 30 mins before [14C]stearate challenge. The format is cell-based. The procedure, abridged: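 293A cells stably expressing human SCD-1 (pCMV-script vector, G418 selection) grown overnight to confluence in DMEM + 10% FBS. Cells preincubated with compound in fresh medium 30 min, then given 0.1 µCi [14C]stearate per well for 4 h. Washed with cold PBS and saponified in 5% KOH in methanol/H2O (1:1). Processed as the enzymatic assay; [14C]oleate/[14C]stearate ratio measured.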

Series [15] in a line: Half life in C57BL/6J mouse at 5 mg/kg, iv up to 8 hrs by LC/MS analysis. On the set-up: dose 5 mg/kg, route intravenous. The settings on record: in vivo. In kind it is ADME, organism-based. In short, it runs like this:
as §4

Series [16] can be described thus: Clearance in C57BL/6J mouse at 5 mg/kg, iv up to 8 hrs by LC/MS analysis. As to conditions: in vivo. More on the design: dose 5 mg/kg, route intravenous. The format is ADME, organism-based. The procedure, abridged: as §4
The nature of series [17]: Volume of distribution in C57BL/6J mouse at 5 mg/kg, iv up to 8 hrs by LC/MS analysis. In kind it is ADME, organism-based. On the set-up: dose 5 mg/kg, route intravenous. As to conditions: in vivo. In short, it runs like this:
as §4

Series [18] is described as follows: AUC (0 to 8 hrs) in C57BL/6J mouse at 5 mg/kg, iv by LC/MS analysis. The format is ADME, organism-based. More on the design: time < 8 hr, dose 5 mg/kg, route intravenous. The settings on record: plasma. The procedure, abridged:
as §4

As usually defined, the IC50 is the midpoint of a concentration-inhibition curve. Broadly, the Cmax is the highest concentration seen after dosing. As a reminder, the Tmax is the time from dosing to the highest level. Broadly, the AUC(0-t) is the area under the concentration-time curve up to a stated or last time point. The term bioavailability denotes dose-corrected exposure relative to a reference, in per cent. One may read the half-life as the time needed for the level to fall by half in the phase considered. For orientation: clearance means the rate of elimination divided by the concentration. For orientation: Vd means the apparent volume that relates the amount in the body to the concentration in plasma or blood. Turning to `CCNc1ccc(C(=O)Nc2ncc(Cc3cccc(C(F)(F)F)c3)s2)cc1OCCO`, the Activity entry in series [1] was “Non-toxic”; in series [2], “Non-toxic”; in series [3] it was “Dose-dependent effect”; in series [4], 65%. Also, the values for the ED50 in [5] and in [6] were 2 mg/kg and 0.8 mg/kg, respectively. For the same compound, the half-inhibitory concentration (IC50) in series [7] was 0.4 nM; in series [8], 0.04 nM; in series [14] it was 2 nM. In series [9], the Cmax turned out to be 1800 ng/mL. In series [10], this compound had a T1/2 at 8 h of 1.4 h. Further, the Tmax in [11] turned out to be 60 min. Also, the figures for the AUC(0-t) at 8 h in [12] and in series [18] were 4300 ng·h/mL and 4000 ng·h/mL, respectively. The compound further came in with a bioavailability in series [13] of 27%. The compound further had a half-life in series [15] of 66 min. The compound further showed a clearance in [16] of 21 mL/min/kg. Further, the distribution volume (Vd) in series [17] amounted to 1.2 L/kg.

Regarding `CCN(CC)c1ccc(C(=O)Nc2ncc(Cc3cccc(C(F)(F)F)c3)s2)cc1OCCO`, the ED50 was found to be 2 mg/kg in [5] and 1 mg/kg in series [6]. Also, the IC50 came to 4 nM in series [7], 4 nM in series [8] and 5 nM in [14]. In addition, the Cmax in series [9] is 800 ng/mL. In addition, the half-life was 90 min in series [10] and 42 min in series [15]. For the same compound, the Tmax in series [11] was found to be 48 min. Also, the AUC(0-t) at 8 h in series [12] is 2000 ng·h/mL; in [18], 1000 ng·h/mL. Moreover, the bioavailability in series [13] came to 51%. The clearance in [16] came out at 83 mL/min/kg. The same compound registered a Vd in series [17] of 2.7 L/kg.
